# According to ChEMBL document CHEMBL4177752, “Discovery of Novel Schizocommunin Derivatives as Telomeric G-Quadruplex Ligands That Trigger Telomere Dysfunction and the Deoxyribonucleic Acid (DNA) Damage Response” (J Med Chem, 2018):
# Calls of active or inactive are those of the source. The rule behind the calls is not given here.
# What was measured:
# [1] = test system: Quadruplex DNA; experiment: Stabilization of F21T telomeric G-quadruplex DNA (unknown origin) at 1 uM in presence of non-fluorescent duplex DNA ds26 by FRET assay; type: nucleic-acid assay
# Method in brief: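 Competition FRET: 0.2 µM F21T with 1 µM ligand, plus or minus unlabelled duplex ds26 at 3 µM (15-fold) or 10 µM (50-fold), in 10 mM Tris-HCl pH 7.4 with 60 mM KCl. Melting monitored at 470/530 nm over 37–99 °C.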
# [2] = molecular target: Quadruplex DNA; experiment: Binding affinity to HTG21 telomeric G-quadruplex DNA (unknown origin) by SPR method; type: nucleic-acid assay
# Method in brief: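 SPR: biotinylated HTG21 or hairpin DNA (200 nM) was folded in 50 mM Tris-HCl pH 7.4 with 100 mM KCl and captured to about 1,000 RU on an NLC chip against a blank reference cell. Ligand at 0.625–40 µM was injected at 25 µL/min (400 s association, 300 s dissociation) at 25 °C. The chip was regenerated with 1 M KCl and blank sensorgrams were subtracted.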
# [3] = test system: HeLa; experiment: Antiproliferative activity against human HeLa cells after 48 hrs by MTT assay; type: functional, cell-based
# Method in brief: (§1)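 Cells seeded at 5.0×10^3 per well and exposed to a range of compound concentrations for 48 h. MTT (2.5 mg/mL solution) was then added for 4 h, formazan was dissolved in DMSO, and OD was read at 570 nm. HL-60 was grown in RPMI-1640 with 10% FBS, the other lines in DMEM with 10% FBS, at 37 °C and 5% CO2. Triplicates; IC50 taken from mean OD versus concentration curves.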
# [4] = test system: SiHa; experiment: Antiproliferative activity against human SiHa cells after 48 hrs by MTT assay; type: functional, cell-based; method in brief: as §1
# [5] = test system: HL-60; experiment: Antiproliferative activity against human HL60 cells after 48 hrs by MTT assay; type: functional, cell-based; conditions: HL-60, 48 h; method in brief: as §1
# [6] = test system: A549; experiment: Antiproliferative activity against human A549 cells after 48 hrs by MTT assay; type: functional, cell-based; conditions: A549, 48 h; method in brief: as §1
# [7] = test system: U2OS; experiment: Antiproliferative activity against human U2OS cells after 48 hrs by MTT assay; type: functional, cell-based; method in brief: as §1
# [8] = Inhibition of telomerase (unknown origin) by TRAP-LIG assay; parameters: species or system Homo sapiens
# [9] = test system: Quadruplex DNA; experiment: Stabilization of telomeric G-quadruplex DNA in human SiHa cells assessed as induction of DNA damage response by measuring gamma-H2AX foci formation per nucleus at 2 uM after 24 hrs by DAPI staining-based immunofluorescence method relative to control; type: cell-based
# Method in brief: (§2)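 Cells were treated 24 h with 2 µM compound or 0.1% DMSO, then fixed (4% paraformaldehyde), permeabilized (0.5% Triton X-100) and blocked (5% goat serum). Staining used BG4 (80 ng/µL, 37 °C 3 h) with anti-FLAG, and/or γ-H2AX, TRF2 or POT1 antibodies at 4 °C overnight. Alexa 488/555 secondaries and DAPI followed. Foci or co-localized foci per nucleus were counted by confocal microscopy; mean ± SEM, two-tailed unpaired t test.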
# [10] = test system: Quadruplex DNA; experiment: Stabilization of telomeric G-quadruplex DNA in human SiHa cells assessed as induction of DNA damage response by measuring co-localization of gamma-H2AX and TRF2 foci per nucleus at 2 uM after 24 hrs by DAPI staining-based double immunofluorescence method; type: cell-based; method in brief: as §2
# [11] = test system: Quadruplex DNA; experiment: Stabilization of telomeric G-quadruplex DNA in human U2OS cells assessed as induction of DNA damage response by measuring gamma-H2AX foci formation per nucleus at 2 uM after 24 hrs by DAPI staining-based immunofluorescence method; type: cell-based; method in brief: as §2
# [12] = test system: Quadruplex DNA; experiment: Stabilization of telomeric G-quadruplex DNA in human SiHa cells assessed as reduction of POT1/TRF2 co-localized foci per nucleus at 2 uM after 24 hrs by DAPI staining-based double immunofluorescence method; type: cell-based; method in brief: as §2
# [13] = test system: Quadruplex DNA; experiment: Stabilization of telomeric G-quadruplex DNA in human SiHa cells assessed as increase in phosphorylated ATR expression after 48 hrs by Western blot method; type: cell-based
# Method in brief: (§3)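 SiHa cells were treated with compound for 48 h and lysed in RIPA buffer. 20 µg protein was run on 10% SDS-PAGE and transferred to PVDF. Blots were blocked in 3% BSA, probed with primary antibodies (1:1,000, 4 °C 16 h) for p-ATR, p-CHK1 and p-P53, then secondaries (1:2,000, 2 h at room temperature).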
# [14] = test system: Quadruplex DNA; experiment: Stabilization of telomeric G-quadruplex DNA in human SiHa cells assessed as increase in phosphorylated CHK1 expression after 48 hrs by Western blot method; type: cell-based; method in brief: as §3
# [15] = test system: Quadruplex DNA; experiment: Stabilization of telomeric G-quadruplex DNA in human SiHa cells assessed as increase in phosphorylated p53 expression after 48 hrs by Western blot method; type: cell-based; method in brief: as §3
# [16] = test system: Quadruplex DNA; experiment: Stabilization of telomeric G-quadruplex DNA in human SiHa cells assessed as decrease in TRF length at 0.5 to 1 uM after 21 days by chemiluminescence detection method; type: cell-based
# Method in brief: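 SiHa cells were kept 21 days with 0.5 or 1 µM compound or 0.1% DMSO, with medium and compound renewed every 3 days. Genomic DNA was cut with HinfI/RsaI, run on 0.8% agarose, blotted to nylon, baked at 120 °C for 20 min, and TRF length detected by chemiluminescence.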
# [17] = test system: SiHa; experiment: Cell cycle arrest in human SiHa cells assessed as accumulation at G2/M phase at 1 uM after 12 hrs by propidium iodide staining-based flow cytometric method; type: functional
# Method in brief: (§4)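 SiHa or U2OS cells (2.0×10^5 per well) were treated with compound or DMSO for 12 h, fixed in ice-cold 70% ethanol overnight, and stained with 50 µg/mL PI plus RNase A for 30 min at room temperature in the dark. 10,000 events were collected by flow cytometry to give the phase distribution.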
# [18] = test system: U2OS; experiment: Cell cycle arrest in human U2OS cells assessed as accumulation at G2/M phase at 1 uM after 12 hrs by propidium iodide staining-based flow cytometric method; type: functional; method in brief: as §4
# [19] = test system: SiHa; experiment: Induction of apoptosis in human SiHa cells after 96 hrs by annexin V-FITC/propidium iodide staining-based flow cytometric method; type: functional, cell-based
# Method in brief: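 SiHa cells were treated with compound or DMSO for 96 h, washed, resuspended in binding buffer, and stained with Annexin V-FITC and PI for 15 min in the dark. Apoptotic percentage was measured by flow cytometry; mean ± SEM.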
# [20] = test system: SiHa; experiment: Antiproliferative activity against human SiHa cells assessed as decrease in colony formation at 0.125 to 0.5 uM after 12 days by crystal violet staining-based assay; type: functional, cell-based
# [21] = test system: SiHa; experiment: Antiproliferative activity against human SiHa cells after 90 hrs by RTCA method; type: functional, cell-based
# Method in brief: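 SiHa proliferation was followed by real-time cellular analysis during 90 h of compound treatment at several concentrations.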
# [22] = test system: SiHa; experiment: Antitumor activity against human SiHa cells xenografted in BALB/C-nu/nu mouse assessed as tumor growth inhibition at 10 mg/kg, ip administered daily for 3 weeks measured post last dose relative to vehicle-treated control; type: functional; conditions: 504 h, read-out: TGI
# Method in brief: (§5)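 SiHa cells (1×10^7 per 100 µL, serum-free DMEM) were injected subcutaneously. Grown tumors were divided into pieces and implanted into BALB/C-nu/nu mice. Caliper volume (1/2 × L × W²) and body weight were recorded daily; tumors were weighed at the end.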
# [23] = test system: SiHa; experiment: Antitumor activity against human SiHa cells xenografted in BALB/C-nu/nu mouse assessed as tumor growth inhibition at 20 mg/kg, ip administered daily for 3 weeks measured post last dose relative to vehicle-treated control; type: functional; conditions: 504 h, read-out: TGI; method in brief: as §5
compound,measurement,setting,value
CN(C)CCCNc1cc2nc(/C=C3\C(=O)Nc4cc(N5CCN(C)CC5)ccc43)[nH]c(=O)c2cc1F,Activity,[1],Active
same,Kd,[2],8.1 µM
same,IC50,[3],3.8 µM
same,IC50,[4],2.8 µM
same,IC50,[5],2.5 µM
same,IC50,[6],9.1 µM
same,IC50,[7],3.2 µM
same,IC50,[8],9.6 µM
same,fold change (FC),[9],3
same,Activity,[10],Active
same,Activity,[11],Active
same,Activity,[12],Active
same,Activity,[13],Dose-dependent effect
same,Activity,[14],Dose-dependent effect
same,Activity,[15],Dose-dependent effect
same,Activity,[16],Active
same,Activity,[17],Active
same,Activity,[18],Active
same,Activity,[19],Dose-dependent effect
same,Activity,[20],Active
same,Activity,[21],Dose-dependent effect
same,inhibition in vivo at 10 mg/kg,[22],29%
same,inhibition in vivo at 20 mg/kg,[23],65.2%
